Laboratory results from PubChem BioAssay AID2805 (Sanford-Burnham Center for Chemical Genomics, 2010).
Among all 330,000 compounds or so, about 780 (0.24%) were called active. This is one part of a sample in which actives are shown more often than they occur.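 How the source made its calls: active means activation factor of at least 2 at 20 µM; inactive means the rest.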

Each molecule was assayed on intestinal alkaline phosphatase [Mus musculus] (assay: mouse intestinal phosphatase enzyme activation – biochemical, luminescence, uHTS, primary screen (AID 2805)). Conditions: muIAP, CDP-Star luminescence, 30 min; at 10 µM; hits give high values; 1 = vehicle-only enzyme signal, 0 = enzyme-free wells.
In short: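 also added = chemiluminescent substrate CDP-Star | test system = mouse IAP enzyme | signal = chemiluminescence readout | compound = DMSO-dissolved test compounds | incubation = 30 min at room temperature | benchmarks = DMSO wells, no-enzyme wells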

**Q.** With `O=C(Nc1ccccc1)Nc1nnc(COc2ccccc2F)s1` as the molecule, how does the activation factor read?
**A.** 0.892 (inactive)

**Q.** `COC(=O)CNC(=O)c1ccc2c(c1)S(=O)(=O)c1ccccc1C2=O` was tested. Which activation factor did it give?
**A.** 1.01 (inactive)

**Q.** For `COC(=O)c1scc(S(=O)(=O)C(C)(C)C)c1-n1cccc1`, which activation factor is on record?
**A.** 0.97 (inactive)

**Q.** Which activation factor does the source give for `COc1ccc(NC(=O)NC2CC3CCCC(C2)N3Cc2ccccc2)cc1` (stereo not given) here?
**A.** 3.11 (active)

**Q.** With `Cc1ccccc1N1CCN(CCCN2C(=O)C3CCCCN3C2=O)CC1` (stereo not given) as the molecule, how does the activation factor read?
**A.** 1.05 (inactive)

**Q.** `COc1ccc(S(=O)(=O)NCC(=O)NC2CC2)cc1OC` was tested. Which activation factor did it give?
**A.** 0.966 (inactive)

**Q.** With `CCOc1ccc(C(CC(=O)O)NC(=O)C23CC4CC(CC(C4)C2)C3)cc1OC` (stereo not given) as the molecule, how does the activation factor read?
**A.** 1.06 (inactive)

**Q.** `CN(C)S(=O)(=O)c1cccc(NC(=S)N/N=C/C(=O)c2ccccc2)c1` was tested. Which activation factor did it give?
**A.** 0.778 (inactive)

**Q.** With `c1ccc(-c2cc3c(NCC4COc5ccccc5O4)ncnc3s2)cc1` (stereo not given) as the molecule, how does the activation factor read?
**A.** 2.05 (active)

**Q.** `O=C1CCC(C(=O)N2CCC(O)(c3ccccc3)CC2)CN1CCc1ccccc1` (stereo not given) was tested. Which activation factor did it give?
**A.** 0.942 (inactive)

**Q.** How did the activation factor turn out when `N#CCCCn1c(O)c(N=NC(=O)C(O)c2ccccc2)c2ccccc21` (stereo not given) was run?
**A.** 0.987 (inactive)

**Q.** With `O=CN1CCN(C(=O)c2ccc3c(c2)OCO3)CC1` as the molecule, how does the activation factor read?
**A.** 1.06 (inactive)

**Q.** With `Cc1c(Cl)cccc1NC(=O)Nc1ccc(C(=O)N2CCCC2)cc1` as the molecule, how does the activation factor read?
**A.** 2 (active)

**Q.** How did the activation factor turn out when `O=C(NCc1ccccn1)Nc1ccc(Cl)cc1` was run?
**A.** 1.1 (inactive)

**Q.** Which activation factor does the source give for `OCCCN1c2ccccc2Nc2nnc(-c3ccccc3)cc21` here?
**A.** 2.5 (active)

**Q.** How did the activation factor turn out when `CN(CCc1ccccn1)C(=O)c1ccc(OC2CCN(CCc3ccccc3)CC2)cc1` was run?
**A.** 1.07 (inactive)

**Q.** With `S=C(NCCc1ccccc1)NCc1ccccc1Cl` as the molecule, how does the activation factor read?
**A.** 2.23 (active)

**Q.** Which activation factor does the source give for `Cc1cc(C(=O)NCCc2ccc(Cl)cc2)n(-c2ccccc2)n1` here?
**A.** 1.02 (inactive)

**Q.** `COC(=O)c1cc(S(=O)(=O)NCC2CCN(Cc3ccc(Cl)cc3)CC2)cn1C` was tested. Which activation factor did it give?
**A.** 1.12 (inactive)

**Q.** `Cc1ccccc1NC(=O)COc1cccc2c1CCNC2=O` was tested. Which activation factor did it give?
**A.** 0.912 (inactive)

**Q.** With `CCCN(CC1COc2ccccc2O1)C(=S)Nc1ccc(C)cc1` (stereo not given) as the molecule, how does the activation factor read?
**A.** 1.14 (inactive)

**Q.** For `Cc1cccc(NC(=S)NC23CN4CN(CN(C4)C2)C3)c1`, which activation factor is on record?
**A.** 0.962 (inactive)

**Q.** `CCN(CC)Cc1nc2sc(C)c(C)c2c(=O)[nH]1` was tested. Which activation factor did it give?
**A.** 0.952 (inactive)

**Q.** `O=S(=O)(NCCCc1ccccc1)c1ccc(Br)cc1` was tested. Which activation factor did it give?
**A.** 1.03 (inactive)

**Q.** `O=C(CNC(=O)c1ccccc1Br)NNC(=O)c1cccs1` was tested. Which activation factor did it give?
**A.** 0.934 (inactive)

**Q.** With `O=C(NCCOc1ccccc1F)Nc1ccc(Br)cc1` as the molecule, how does the activation factor read?
**A.** 2.2 (active)

**Q.** `C#CCOCCOCCOCCNc1nc(N2CCN(C(=O)CCCCCCCCCCNC(=O)[C@H](CCCCN)n3cc(C)nn3)CC2)nc(N2CCN(C(=O)CCCCCCCCCCNC(=O)[C@H](CO)n3cc(CCCSC)nn3)CC2)n1` was tested. Which activation factor did it give?
**A.** 1.29 (inactive)

**Q.** How did the activation factor turn out when `CC(NC(=O)Nc1ccc2c(c1)OCO2)c1ccncc1` (stereo not given) was run?
**A.** 1.02 (inactive)

**Q.** With `CC1CCCN(C(C(=O)Nc2ccc(C(C)C)cc2)c2ccc3c(c2)OCO3)C1` (stereo not given) as the molecule, how does the activation factor read?
**A.** 2.25 (active)

**Q.** For `CCOc1ccc(C(CCc2ccccc2)NC(=O)c2ccc(OC)c(OC)c2)cc1OCC` (stereo not given), which activation factor is on record?
**A.** 2.15 (active)

**Q.** Which activation factor does the source give for `CCC1CCCCN1C(=S)Nc1ccc(SC(F)F)cc1` (stereo not given) here?
**A.** 0.894 (inactive)

**Q.** Which activation factor does the source give for `C=CCOc1cccc(C2NC(=O)c3ccccc3O2)c1` (stereo not given) here?
**A.** 1.01 (inactive)

**Q.** For `CN(C)C(=O)N1CCNCC1`, which activation factor is on record?
**A.** 0.933 (inactive)

**Q.** For `Cc1cc(C(F)(F)F)nn1CC(=O)N1CCCC1`, which activation factor is on record?
**A.** 1.12 (inactive)

**Q.** Which activation factor does the source give for `CCOC(=O)c1sc(NC(=O)CSc2nc(O)c(Cc3ccccc3)c(=O)[nH]2)nc1C` here?
**A.** 0.914 (inactive)

**Q.** How did the activation factor turn out when `Cc1ccc(NC(=O)Nc2ccccc2)c(Br)c1` was run?
**A.** 1.26 (inactive)

**Q.** For `CC(=O)N1CCC(N(C(=O)Nc2ccc(Cl)cc2)C(C)C)CC1`, which activation factor is on record?
**A.** 1.1 (inactive)

**Q.** `CCN(C(=O)Cc1nc(N)n[nH]1)C1(C(=O)Nc2ccccc2)CCCCC1` was tested. Which activation factor did it give?
**A.** 1 (inactive)

**Q.** With `O=C(Nc1cccc(F)c1)NC1CCCc2ccccc21` (stereo not given) as the molecule, how does the activation factor read?
**A.** 0.963 (inactive)

**Q.** For `Cc1c(C(C)(C)O)[nH]c2ccc(C#N)cc12`, which activation factor is on record?
**A.** 1.11 (inactive)

**Q.** With `O=C(NCCN1CCOCC1)Nc1cccc(Cl)c1` as the molecule, how does the activation factor read?
**A.** 0.941 (inactive)

**Q.** For `COc1ccc(NC(=O)N(C)C[C@H]2Oc3ccc(NC(=O)C4CC4)cc3C(=O)N([C@H](C)CO)C[C@@H]2C)cc1`, which activation factor is on record?
**A.** 1.05 (inactive)

**Q.** How did the activation factor turn out when `Cc1noc(C)c1S(=O)(=O)N(CC(=O)NCc1ccc(Cl)cc1)c1ccc2c(c1)OCO2` was run?
**A.** 1.12 (inactive)

**Q.** For `CCOC(=O)c1cc(C)sc1NC(=O)C1CCC1`, which activation factor is on record?
**A.** 1.01 (inactive)

**Q.** How did the activation factor turn out when `O=C(c1ccc(O)cc1)c1ccc(C(=O)O)c(C(=O)O)c1` was run?
**A.** 1.01 (inactive)

**Q.** With `COc1ccc(C(C(=O)NC2CCCC2)N(CCCO)C(=O)Cn2nnc(-c3ccc(C)o3)n2)cc1` (stereo not given) as the molecule, how does the activation factor read?
**A.** 1.05 (inactive)

**Q.** For `Cc1ccc(NC(=S)Nc2ccc(F)cc2)cc1`, which activation factor is on record?
**A.** 1.03 (inactive)

**Q.** How did the activation factor turn out when `O=C(Nc1cccc(F)c1)NC1CCCCCCC1` was run?
**A.** 2.46 (active)

**Q.** `CC(=O)c1cc(CN2CCC(C(=O)Nc3cccc(-c4cscn4)c3)CC2)cs1` was tested. Which activation factor did it give?
**A.** 1.08 (inactive)

**Q.** With `CC(Sc1nnc(-c2ccccc2F)n1C1CC1)C(N)=O` (stereo not given) as the molecule, how does the activation factor read?
**A.** 1 (inactive)

**Q.** With `CN(C)S(=O)(=O)c1cccc(NC(=S)NCc2ccc3c(c2)OCO3)c1` as the molecule, how does the activation factor read?
**A.** 2.5 (active)

**Q.** How did the activation factor turn out when `CCn1nnc2cc(C(=O)Nc3ccc(C(=O)OC(C)C)cc3)ccc21` was run?
**A.** 0.97 (inactive)

**Q.** How did the activation factor turn out when `CN(c1ccccc1)S(=O)(=O)c1cccc(NC(=O)Cc2ccc(Cl)cc2)c1` was run?
**A.** 1.55 (inactive)

**Q.** For `Cc1ccc(NC(=O)Nc2cc(-c3ccccc3)nn2C)cc1Cl`, which activation factor is on record?
**A.** 1.48 (inactive)

**Q.** For `COc1ccc(-c2nn(-c3ccccc3)cc2C(=O)Nc2nccs2)cc1OC`, which activation factor is on record?
**A.** 1 (inactive)

**Q.** `Cn1cccc1C(C#N)c1ccccc1C#N` (stereo not given) was tested. Which activation factor did it give?
**A.** 0.962 (inactive)

**Q.** With `S=C(NCc1ccco1)NCc1ccccc1Cl` as the molecule, how does the activation factor read?
**A.** 1.01 (inactive)

**Q.** `O=C(CN1CCC(O)(c2cccc(C(F)(F)F)c2)CC1)NCCc1ccccc1` was tested. Which activation factor did it give?
**A.** 0.933 (inactive)

**Q.** Which activation factor does the source give for `Cc1cc(Nc2ccc(Br)cc2F)n2ncnc2n1` here?
**A.** 0.862 (inactive)

**Q.** For `CC(=O)Nc1ccc(NC(=O)CC2CCCC2)cc1`, which activation factor is on record?
**A.** 1.03 (inactive)
